Tests used:
[1] = target: Leukotriene B4 receptor 1 (Homo sapiens, UniProt Q15722); test: Inhibition of [3H]- LTB4 binding on human whole cells
Outline: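 Intact DMSO-differentiated (1.3%, 3-4 days) human U-937 cells, or isolated human peripheral blood PMNs, 10⁶ cells, incubated in HBSS with 0.1% ovalbumin, 0.2 nM [³H]LTB₄ and compound (0.1 nM-10 μM, 5-8 concentrations in duplicate) for 20 min at 0 °C. Nonspecific binding measured with 1 μM unlabeled LTB₄. Filtration, scintillation counting. Ki from IC50 by Cheng-Prusoff; mean of ≥2 assays.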

[2] = Agonist-induced calcium mobilization using human polymorphonuclear leukocytes; parameters: concentration or dose not given beside the values

Leukotriene B4 receptor 1, sequence (Q15722 whole entry): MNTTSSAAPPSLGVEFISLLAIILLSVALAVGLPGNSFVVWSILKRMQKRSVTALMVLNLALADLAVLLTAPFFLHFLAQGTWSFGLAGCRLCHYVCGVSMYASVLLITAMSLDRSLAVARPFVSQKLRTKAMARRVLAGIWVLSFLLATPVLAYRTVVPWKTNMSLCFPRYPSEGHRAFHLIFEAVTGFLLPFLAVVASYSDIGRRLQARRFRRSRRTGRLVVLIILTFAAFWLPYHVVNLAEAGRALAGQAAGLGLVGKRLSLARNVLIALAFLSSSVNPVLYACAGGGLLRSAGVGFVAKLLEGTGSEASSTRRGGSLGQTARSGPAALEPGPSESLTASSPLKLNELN

| Ki [1] [nM] | SMILES | Agonist activity % [2] [%] |
| --- | --- | --- |
| 100 | CCCCCCCCC(O)c1ccc2ccc(CCc3cccc(C(=O)[O-])c3)nc2c1.[Li+] (centres undefined) | 66 |
| 2800 | CCCCCCCCC(O)c1ccc2ccc(CCCCCC(=O)O)nc2c1 (centres undefined) | 58 |
| 700 | CCCCC/C=C\C[C@H](O)/C=C/c1cccc(C[C@H](O)CCCCO)n1 | 100 |
| 3 | CCCCOc1cccc(C(O)/C=C/c2cccc(CC(O)c3cccc(C(=O)[O-])c3)n2)c1.[Li+] (centres undefined) | 56 |
| 1400 | CCCCCCCCC(O)c1ccc2ccc(/C=C/CCCC(=O)O)nc2c1 (centres undefined) | 45 |
| 1000 | CCCCOc1cccc(C(O)CCc2cccc(CC(O)c3cccc(C(=O)[O-])c3)n2)c1.[Li+] (centres undefined) | 4 |
| 10 | CCCCCCCCC(O)c1ccc2ccc(CC(O)c3cccc(C(=O)[O-])c3)nc2c1.[Li+] (centres undefined) | 74 |
| 140 | CCCCCCCCC(O)c1ccc2ccc(C[S+]([O-])c3cccc(C(=O)O)c3)nc2c1 (centres undefined) | 98 |
| 60 | CCCCCCCCC(O)CCc1cccc(CC(O)c2cccc(C(=O)[O-])c2)n1.[Li+] (centres undefined) | 84 |
|  | CCCCCCCCC(O)/C=C/c1cccc(CC(O)c2cccc(C(=O)[O-])c2)n1.[Li+] (centres undefined) | 86 |
| 900 | CCCCCCCCC(O)c1ccc2ccc(CC(O)CCCC(=O)O)nc2c1 (centres undefined) | 63 |
| 50 | CCCCCCCC[C@@H](O)c1ccc2ccc(CCc3cccc(C(=O)[O-])c3)nc2c1.[Li+] | 56 |
| 500 | CCCCCCCCC(O)c1ccc2ccc(C[S+]([O-])c3cccc(C(=O)[O-])c3)cc2c1.[Li+] (centres undefined) | 56 |
| 600 | CCCCCCCCC(O)c1ccc2ccc(CSc3cccc(C(=O)O)c3)nc2c1 (centres undefined) | 85 |
| 9000 | CCCCCCCCC(O)c1ccc2ccc(CSc3cccc(C(=O)[O-])c3)cc2c1.[Li+] (centres undefined) | 23 |

Source: ChEMBL document CHEMBL1126874, “Synthesis of structural analogs of leukotriene B4 and their receptor binding activity” (J Med Chem, 1993)
